Screening data (PubChem BioAssay)
In the library only some 8.8% were active in any assay of this set; here they are far more common.
M1 antag: blocks the rat M1 muscarinic receptor response to acetylcholine. B-score at 10 µM. AID 628. actives 3.4% (n = 64,000). CHO-M1 cells, Fluo-4 calcium, ACh EC80 antagonist mode; stronger effect = lower value;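 active = calcium fluorescence response, raw or row-and-column corrected B-score, differing from the plate sample mean either way at a set confidence level, mostly lower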
S1P3 agonist: agonists of human S1P3 receptor; S1P3 NFAT-BLA reporter cells, agonism, FRET ratio; relative to 1 µM S1P, basal subtracted; actives 0.1% (n = 60,000); Q99500; AID 373; activation, % at 4.5 µM;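 active = activation above the screen-wide mean plus 3 SD, cut at about 4.5% in these data, passing the limit was not always enough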
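Assay system: CHO cells stably expressing human S1P3, Gα16 and NFAT-β-lactamase reporter. Timing: overnight plating, 4 h compound 37 °C, 2 h substrate RT. Signal: β-lactamase FRET emission ratio 460/535 nm. Measure: percent activation versus median 1 µM S1P response, basal-subtracted, per plate. Repeats: primary screen single test, confirmation screen in triplicate.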
M1 ag: activates the M1 muscarinic receptor | CHO-M1 cells, Fluo-4 calcium fluorescence, agonist mode; stronger effect = higher value | B-score at 10 µM | actives 3% (n = 64,000) | AID 626;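 active = fluorescence rise, raw or as B-score row- and column-corrected plate score, outside the 99.7% band of its plate's samples, either direction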
SF1 activator: activators of human nuclear receptor SF-1 | Q13285 | CHO-K1 Gal4-SF-1 LBD luciferase reporter; % increase over DMSO SF-1-specific signal | activation, % at 10 µM | actives 1.9% (n = 65,000) | AID 522;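 active = activation above the mean activation of all tested compounds plus 3 SD, cut at about 50% in these data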
Target sequence (Q13285 whole entry, looked up, the tested form may be a part): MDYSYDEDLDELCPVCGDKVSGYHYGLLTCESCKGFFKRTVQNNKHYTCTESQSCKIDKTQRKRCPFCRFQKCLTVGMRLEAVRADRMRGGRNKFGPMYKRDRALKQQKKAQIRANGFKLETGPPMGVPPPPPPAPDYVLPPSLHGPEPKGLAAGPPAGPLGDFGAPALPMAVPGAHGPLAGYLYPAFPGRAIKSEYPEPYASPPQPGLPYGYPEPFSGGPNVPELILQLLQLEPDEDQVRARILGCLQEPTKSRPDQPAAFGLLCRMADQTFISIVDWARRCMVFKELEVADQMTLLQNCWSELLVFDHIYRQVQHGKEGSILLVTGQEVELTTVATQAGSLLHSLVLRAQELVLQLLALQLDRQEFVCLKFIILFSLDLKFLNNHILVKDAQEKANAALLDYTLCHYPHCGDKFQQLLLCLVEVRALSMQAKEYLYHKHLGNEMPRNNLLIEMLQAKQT
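Compound – one dose, 10 µM compound, 1% DMSO · Test system – transient Gal4-SF-1 LBD reporter, CHO-K1 · Input – 4,000 cells in each well · Read-out basis – percent activation relative to DMSO median and mock-transfected background · Replicates – single measurement per compound · Technique – steady-glow luciferase luminescence, read after 15 min reagent incubation · Timing – 20 h compound treatment, 37 °C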
S1P1 ag-PAM: agonists and agonism potentiators of human S1P1 receptor; P21453; S1P1 CRE-bla cells, forskolin, beta-lactamase FRET, potentiator mode; S1P1 agonist co-added at EC20, 2 nM; 100% = saturating reference agonist, 0% = basal; activation, % at 9.5 µM; actives 0.57% (n = 56,000); AID 449;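 active = activation above a cutoff set at the mean activation of all tested compounds plus 3 SD, cut at about 54% in these data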;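 also: forskolin at 4 µM as EC80 and the EC20 agonist is SEW2871; 100% = SEW2871 at its EC100 plus forskolin at EC80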
RORa activator: activators of human nuclear receptor RORA. P35398. CHO-K1 Gal4-RORA LBD luciferase reporter, luminescence; percent increase over mock-subtracted basal signal. activation, % at 10 µM. actives 1.5% (n = 65,000). AID 560;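 active = activation above the mean of all tested compounds plus 3 SD, cut at about 49% in these data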;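 also: 0% = DMSO-treated RORA cells and 100% = added signal equal to DMSO minus mock-transfected cells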
M1 antag confirm: confirmation of rat M1 muscarinic receptor antagonists | calcium response (max-min fluorescence) at 10 µM | CHO-M1 cells, Fluo-4 calcium, ACh EC80 antagonism; stronger effect = lower value | actives 43% (n = 1,700) | shares compounds with M1 antag | AID 677;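 active = calcium response below the same-plate mean of wells given acetylcholine alone at its 80%-effect dose, minus 3 SD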;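 also: raw fluorescence intensity difference in arbitrary instrument units and not normalized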
mGluR4 antag: mGluR4 (human) activity, M1 antagonist secondary assay | fluorescence response (max-min) at 10 µM | shares compounds with M1 antag | CHO-mGluR4 calcium flux, Fluo-4 fluorescence, glutamate EC80; stronger effect = lower value | AID 678 | actives 0.9% (n = 1,700);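 active = fluorescence response below the plate's average for near-maximal glutamate wells, less 3 SD of those wells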;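 also: raw unnormalized fluorescence span taken in the window right after glutamate addition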
* marks the source's active call; other numbers are inactive results; / = not tested or not shown.

SMILES	M1 antag	S1P3 agonist	M1 ag	SF1 activator	S1P1 ag-PAM	RORa activator	M1 antag confirm	mGluR4 antag
Cc1ccc(NC(=O)CN(C)S(=O)(=O)c2cccc3nsnc23)cc1C	-3.1*	-1	-0.29	-16	1	-4	652	240
C=CCn1c(=O)c2ccccc2n2c(SCc3csc(-c4ccccc4)n3)nnc12	-0.93	-1	1	17	7	11	/	/
COc1cccc(-c2noc(C3CCCN(S(=O)(=O)c4cccc(Cl)c4C)C3)n2)c1 (stereo not given)	0.48	0	0.24	2	5	8	/	/
COC(=O)C1=C(C)OC(N)=C(C#N)C1c1c(C)nn(-c2ccccc2)c1Cl (stereo not given)	-0.11	/	-0.41	-4	/	4	/	/
O=C(N/C(=N\O)c1ccccc1)Nc1ccc(Cl)cc1	-3.5*	-2	-0.36	22	15	-12	487	210
CC(=O)Nc1cccc2c1OCCO2	-0.54	0	0.00055	-10	-8	2	/	/
COc1cc(C(=O)N2CCN(C(=O)C3CC3)CC2)cc(OC)c1OC	-3.1*	0	-0.94	11	-20	-7	543*	224
COc1ccc(-c2noc(CCC(=O)NCC3CCN(Cc4cccc(C)c4)CC3)n2)cc1	-3.6*	/	3.4	21	/	-11	399*	240
O=C(NCCCN1CCC(Cc2ccccc2)CC1)C1CC(=O)N(C2CCCC2)C1 (stereo not given)	-3.3*	0	-0.011	31	-13	2	508*	255
O=C(CN1CCN(Cc2ccccc2)CC1)N1CCCc2c1c(=O)oc1ccc(O)cc21	-6.1*	0	-0.0002	13	14	8	334*	222
COCC(=O)Nc1nc2ccc(S(C)(=O)=O)cc2s1	-0.00087	0	0.24	30	-11	38	/	/
O=C(C1CCCN(S(=O)(=O)Cc2ccccc2)C1)N1CCc2ccccc21 (stereo not given)	0.53	/	0.34	10	/	-20	/	/
COc1ccc(CC(NC(C)=O)C(=O)N2CCN(C(=O)Nc3ccc(Cl)cc3)CC2)cc1OC (stereo not given)	0.14	0	-0.17	43	-7	11	/	/
Cc1ccccc1-n1c(SCC(=O)c2cc(C)n(C)c2C)nnc1-c1ccncc1	-1.1	1	1.6	6	61	-6	/	/
Cc1nc2sc3c(c2c2nnc(SCC(=O)NCc4ccco4)n12)CCCC3	-2.7*	1	-1	4	-15	-10	618	215
Cc1ccnc(N2C(=O)OC(C)(C)C2(C)O)c1 (stereo not given)	/	-1	/	-13	-12	24	/	/
CCn1c(SCc2nnc(-c3ccccc3)o2)nc2c1c(=O)n(C)c(=O)n2C	1.5	-1	2	-8	-4	31	/	/
CC1=C(C(=O)Nc2ccccc2)C(c2cccnc2)n2nc(-c3cccnc3)nc2N1 (stereo not given)	0.58	0	-0.38	-8	-3	-12	/	/
O=C(O)CC1NC(=O)N(c2ccc(Cl)cc2)C1=O (stereo not given)	0.49	0	-0.14	-9	-21	10	/	/
COc1ccc(-c2noc(CCC(=O)Nc3ccc(C)c(C)c3)n2)cc1	-3.2*	0	-0.0018	0	21	-5	647	166
CC(C)C(NS(=O)(=O)c1ccc2c(c1)OCCO2)C(=O)NCCc1ccccn1 (stereo not given)	0.36	/	0.54	-9	/	-16	/	/
O=C(CN1C(=O)C2CC=CCC2C1=O)Nc1nc2ccccc2[nH]1 (stereo not given)	0.28	-1	-0.63	14	-18	-19	/	/
N#Cc1c(NCc2ccccc2)ccnc1NCc1cccnc1	-4.3*	0	-0.08	-33	20	6	441*	262
CCOC(=O)N1CCN(C(=O)c2ccc3c(c2)sc2nc(-c4ccccc4)cn23)CC1	-2.9*	-1	3.1	110*	-21	62*	397*	292
Cc1ccc(Cn2nnc3c(=O)n(CC(=O)N4CCN(c5ccccc5)CC4)cnc32)cc1	-4.7*	0	-2.5	12	6	-17	656	205
SMILES	M1 antag	S1P3 agonist	M1 ag	SF1 activator	S1P1 ag-PAM	RORa activator	M1 antag confirm	mGluR4 antag
CCOC(=O)CSc1cc(=O)n(C)c2cc(Cl)ccc12	0.024	0	-1.3	-10	-16	0	/	/
Cc1cc(N2CCN(C/C=C/c3ccccc3)CC2)n2ncnc2n1	-1.6*	-2	-0.32	-7	63	-17	525	231
COc1ccc(OC)c(Nc2ncnc3c2cnn3-c2cccc(C)c2)c1	-0.57	/	-0.077	26	/	24	/	/
Cc1cc(O)c(/C=N/c2ccccn2)c(=O)o1	0.57	-1	-0.81	-9	-3	-13	/	/
COc1ccc(S(=O)(=O)N(C)CC(=O)N2CCN(C)CC2)cc1C	-1.9*	-1	-1.1	17	/	-1	685	226
CC(NC(=O)Nc1nnc(C(F)(F)F)s1)(C(F)(F)F)C(F)(F)F	-1.3*	-8	4.1	-94	80*	-94	513*	290
Cc1cccc(NC(=O)C2CCN(S(=O)(=O)c3cccs3)CC2)n1	-2.9*	/	-2	6	/	-4	637	270
COc1ccc(C(=O)CSc2nnc(Cn3cnc4ccccc43)o2)cc1	-2.2*	-1	2	-33	34	-14	532*	253
CCOc1ccc(NC(=O)COC(=O)c2cccnc2)cc1	1.7	-2	0.81	-1	-7	8	/	/
O=C1C2C3C=CC(C3=C3CCCCC3)C2C(=O)N1Cc1ccccc1 (stereo not given)	0.5	0	0.19	-6	-6	17	/	/
CCC(=O)Nc1ccc(N2CCN(Cc3ccccc3F)CC2)cc1	-2.6*	/	0.55	6	/	2	630	226
Cc1cc(C)cc(-n2nnc(C(=O)NCc3ccccc3)c2N)c1	0.048	1	2	32	-37	5	/	/
Cc1csc2nc(CSc3nncn3-c3ccccc3)c(Br)n12	-0.043	0	0.026	21	20	-2	/	/
CC(C)Nc1ncnc2c1cnn2-c1ccc(Cl)cc1	-2.8	-1	0.8	14	14	11	/	/
COc1ccccc1N1CCN(C(=O)Cc2cccs2)CC1	-1.9*	-1	-0.43	-18	-6	-12	544	200
